Test results reported in ChEMBL document CHEMBL3397031, “Synthesis and structure-activity relationships of pyridinyl-1H-1,2,3-triazolyldihydroisoxazoles as potent inhibitors of tubulin polymerization” (Eur J Med Chem, 2015).
pIC50: −log10 of the molar value. Active and inactive are the calls of the source. The rule behind the calls is not given here.

Key:
A549 = experiment: Cytotoxicity against human A549 cells after 48 hrs by MTT assay; type: functional, cell-based; conditions: A549, 48 h
Method in brief: (§1)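 A549, HeLa and MCF7 cells were grown in DMEM with 10% FBS, and DU145 in MEM with non-essential amino acids, pyruvate, insulin and 10% FBS. Cells were plated 24 h before dosing, then exposed continuously for 48 h at 1, 10, 25 and 100 µM in triplicate wells. MTT was added for 60 min, dissolved in DMSO and read at 560 nm. IC50 was taken from dose-response curves against control, as mean ± SD of three independent experiments.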

DU-145 = experiment: Cytotoxicity against human DU145 cells after 48 hrs by MTT assay; type: functional, cell-based; conditions: DU-145, 48 h; method in brief: as §1
HeLa [1] = experiment: Cytotoxicity against human HeLa cells after 48 hrs by MTT assay; type: functional, cell-based; method in brief: as §1
MCF7 = experiment: Cytotoxicity against human MCF7 cells after 48 hrs by MTT assay; type: functional, cell-based; conditions: MCF7, 48 h; method in brief: as §1
Tubulin (Bos taurus) = Tubulin (Bos taurus) (UniProt Q6B856+Q862L2+Q862F3); conditions: at 10 µM
Tubulin = Tubulin (Bos taurus, UniProt Q6B856+Q862L2+Q862F3); experiment: Inhibition of bovine brain tubulin polymerization measured for 1 hr by fluorescence assay
HeLa [2] = experiment: Cell cycle arrest in human HeLa cells assessed as accumulation at G2/M phase at 10 uM after 24 hrs by FACS analysis (reference value: 26.75%); type: functional
HeLa [3] = experiment: Cell cycle arrest in human HeLa cells assessed as disruption of microtubule organization at 10 uM after 24 hrs by DAPI staining-based immunohistochemistry relative to control; type: functional
Method in brief: (§2)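 HeLa cells were grown on coverslips and treated 24 h at 10 µM. They were fixed in 3.5% formaldehyde/PBS pH 7.4 for 10 min, permeabilized with 0.5% Triton X-100/0.05% Tween-20 and blocked in 2% BSA. Staining used anti-tubulin (1:200, 4 h, room temperature) then FITC anti-mouse (1:500, 1 h). Cells were mounted with DAPI and imaged by confocal microscopy.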

HeLa [4] = experiment: Cell cycle arrest in human HeLa cells assessed as planar arrangement of chromosomes with distinct microtubule organization centres at 10 uM after 24 hrs by DAPI staining-based immunohistochemistry relative to control; type: functional; method in brief: as §2
HeLa [5] = experiment: Cell cycle arrest at G2/M phase in human HeLa cells assessed as increase in cyclin B1 expression at 10 uM after 24 hrs by immunoblot analysis relative to control; type: functional, cell-based
HeLa [6] = experiment: Cell cycle arrest at G2/M phase in human HeLa cells assessed as increase in soluble form of tubulin at 10 uM after 24 hrs by immunoblot analysis relative to control; type: functional, cell-based
Method in brief: (§3)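 HeLa cells seeded at 1×10^5 per well in complete growth medium and treated 24 h (test compounds 10 µM; nocodazole 2 µM as positive control; DMSO controls). Soluble tubulin was taken by 3 min permeabilization at 30 °C in PIPES-KOH pH 6.8/0.2% Triton X-100/glycerol buffer, and insoluble pellet fraction in Laemmli buffer. Equal volumes were run on SDS-10% PAGE and probed with mouse anti-α-tubulin, with HRP secondary and ECL detection.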

HeLa [7] = experiment: Cell cycle arrest at G2/M phase in human HeLa cells assessed as reduction in polymerized form of tubulin at 10 uM after 24 hrs by immunoblot analysis relative to control; type: functional, cell-based; method in brief: as §3
HeLa [8] = experiment: Cell cycle arrest at G2/M phase in human HeLa cells assessed as increase in cyclin B1 expression at 2 uM after 24 hrs by immunoblot analysis relative to control; type: functional, cell-based
HeLa [9] = experiment: Cell cycle arrest at G2/M phase in human HeLa cells assessed as soluble form of tubulin at 2 uM after 24 hrs by immunoblot analysis relative to control; type: functional, cell-based; method in brief: as §3

| Structure (SMILES) | inhibition (Tubulin (Bos taurus)) [%] | IC50 (Tubulin) [µM] | pIC50 (A549) | pIC50 (DU-145) | pIC50 (HeLa [1]) | pIC50 (MCF7) | Activity (HeLa [2]) [%] | Activity (HeLa [3]) | Activity (HeLa [4]) | Activity (HeLa [5]) | Activity (HeLa [6]) | Activity (HeLa [7]) | Activity (HeLa [8]) | Activity (HeLa [9]) |
| --- | --- | --- | --- | --- | --- | --- | --- | --- | --- | --- | --- | --- | --- | --- |
| COc1cc(-c2cc(COCc3cn(Cc4cc(-c5ccc(F)cc5)cnc4Cl)nn3)on2)cc(OC)c1OC | 46 |  | 4.39 | 4.50 | 4.43 | 4.12 |  |  |  |  |  |  |  |  |
| COc1cc(-c2cc(COCc3cn(Cc4cc(-c5ccc(C)cc5)cnc4N4CCOCC4)nn3)on2)cc(OC)c1OC | 64 |  | 4.34 | 4.28 | 4.44 | 4.13 |  |  |  |  |  |  |  |  |
| COc1cc(-c2cc(COCc3cn(Cc4cc(C)cnc4N4CCSCC4)nn3)on2)cc(OC)c1OC | 32 |  | 4.40 | 4.13 | 4.27 | 4.08 |  |  |  |  |  |  |  |  |
| COc1cc2c(c(OC)c1OC)-c1ccc(OC)c(=O)cc1[C@@H](NC(C)=O)CC2 [COLCHICINE] |  |  | 6.92 | 6.16 | 6.27 | 7.15 |  |  |  |  |  |  |  |  |
| COC(=O)Nc1nc2cc(C(=O)c3cccs3)ccc2[nH]1 |  |  |  |  |  |  |  |  |  |  |  |  | Active | Active |
| COc1cc(C2=NOC(COCc3cn(Cc4cc(-c5ccc(C)cc5)cnc4N4CCOCC4)nn3)C2)cc(OC)c1OC (stereo not given) | 27 |  | 4.40 | 4.30 | 4.41 | 4.22 |  |  |  |  |  |  |  |  |
| COc1cc(COCc2cn(Cc3cc(-c4ccc(F)cc4)cnc3Cl)nn2)cc(OC)c1OC | 41 |  | 4.30 | 4.41 | 4.30 | 4.02 |  |  |  |  |  |  |  |  |
| COc1cc(COCc2cn(Cc3cc(C)cnc3N3CCOCC3)nn2)cc(OC)c1OC | 45 |  | 4.19 | 4.18 | 4.45 | 4.31 |  |  |  |  |  |  |  |  |
| COc1cc(C2=NOC(COCc3cn(Cc4cc(C)cnc4N4CCSCC4)nn3)C2)cc(OC)c1OC (stereo not given) | 38 |  | 4.34 | 4.53 | 4.39 | 4.35 |  |  |  |  |  |  |  |  |
| COc1cc(COCc2cn(Cc3cc(-c4ccc(C)cc4)cnc3N3CCOCC3)nn2)cc(OC)c1OC | 48 |  | 4.41 | 4.46 | 4.45 | 4.29 |  |  |  |  |  |  |  |  |
| COc1cc(C2=NOC(COCc3cn(Cc4cc(-c5ccccc5)cnc4N4CCSCC4)nn3)C2)cc(OC)c1OC (stereo not given) | 50 |  | 4.50 | 4.46 | 4.53 | 4.35 |  |  |  |  |  |  |  |  |
| COc1cc(COCc2cn(Cc3cc(C)cnc3Cl)nn2)cc(OC)c1OC | 24 |  | 4.38 | 4.46 | 3.58 | 4.17 |  |  |  |  |  |  |  |  |
| COc1cc(COCc2cn(Cc3cc(-c4ccccc4)cnc3N3CCOCC3)nn2)cc(OC)c1OC | 16 |  | 4.08 | 4.15 | 4.07 | 4.01 |  |  |  |  |  |  |  |  |
| COc1cc(-c2cc(COCc3cn(Cc4cc(C)cnc4N4CCOCC4)nn3)on2)cc(OC)c1OC | 19 |  | 4.40 | 4.26 | 3.89 | 3.71 |  |  |  |  |  |  |  |  |

Now from value to compound, other results behind:

| inhibition (Tubulin (Bos taurus)) [%] | IC50 (Tubulin) [µM] | Structure (SMILES) | pIC50 (A549) | pIC50 (DU-145) | pIC50 (HeLa [1]) | pIC50 (MCF7) | Activity (HeLa [2]) [%] | Activity (HeLa [3]) | Activity (HeLa [4]) | Activity (HeLa [5]) | Activity (HeLa [6]) | Activity (HeLa [7]) | Activity (HeLa [8]) | Activity (HeLa [9]) |
| --- | --- | --- | --- | --- | --- | --- | --- | --- | --- | --- | --- | --- | --- | --- |
| 22 |  | COc1cc(-c2cc(COCc3cn(Cc4cc(C)cnc4Cl)nn3)on2)cc(OC)c1OC | 3.59 | 4.40 | 4.24 | 3.71 |  |  |  |  |  |  |  |  |
| 69 | 8.1 | COc1cc(C2=NOC(COCc3cn(Cc4cc(-c5ccc(C)cc5)cnc4Cl)nn3)C2)cc(OC)c1OC (stereo not given) | 4.94 | 4.88 | 5.01 | 4.89 | 78.85 | Active | Active | Active | Active | Active |  |  |
| 35 |  | COc1cc(COCc2cn(Cc3cc(-c4ccc(C)cc4)cnc3Cl)nn2)cc(OC)c1OC | 3.82 | 4.43 | 4.54 | 3.84 |  |  |  |  |  |  |  |  |
| 27 |  | COc1cc(COCc2cn(Cc3cc(C)cnc3N3CCSCC3)nn2)cc(OC)c1OC | 4.15 | 4.31 | 4.21 | 4.09 |  |  |  |  |  |  |  |  |
| 59 |  | COc1cc(-c2cc(COCc3cn(Cc4cc(-c5ccc(C)cc5)cnc4Cl)nn3)on2)cc(OC)c1OC | 4.51 | 4.43 | 4.45 | 4.23 |  |  |  |  |  |  |  |  |
| 11 |  | COc1cc(-c2cc(COCc3cn(Cc4cc(-c5ccccc5)cnc4N4CCSCC4)nn3)on2)cc(OC)c1OC | 4.28 | 3.68 | 3.76 | 3.67 |  |  |  |  |  |  |  |  |
| 22 |  | COc1cc(C2=NOC(COCc3cn(Cc4cc(-c5ccc(C)cc5)cnc4N4CCSCC4)nn3)C2)cc(OC)c1OC (stereo not given) | 4.36 | 4.06 | 4.41 | 4.15 |  |  |  |  |  |  |  |  |
| 27 |  | COc1cc(-c2cc(COCc3cn(Cc4cc(-c5ccccc5)cnc4N4CCOCC4)nn3)on2)cc(OC)c1OC | 4.41 | 4.27 | 4.40 | 4.20 |  |  |  |  |  |  |  |  |
| 53 |  | COc1cc(C2=NOC(COCc3cn(Cc4cc(C)cnc4Cl)nn3)C2)cc(OC)c1OC (stereo not given) | 4.42 | 4.23 | 4.30 | 4.07 |  |  |  |  |  |  |  |  |
| 51 |  | COc1cc(C2=NOC(COCc3cn(Cc4cc(-c5ccc(F)cc5)cnc4Cl)nn3)C2)cc(OC)c1OC (stereo not given) | 4.60 | 4.48 | 4.57 | 4.34 |  |  |  |  |  |  |  |  |
| 39 |  | COc1cc(COCc2cn(Cc3cc(-c4ccccc4)cnc3N3CCSCC3)nn2)cc(OC)c1OC | 4.34 | 4.31 | 4.50 | 4.23 |  |  |  |  |  |  |  |  |
| 18 |  | COc1cc(COCc2cn(Cc3cc(-c4ccccc4)cnc3Cl)nn2)cc(OC)c1OC | 4.20 | 4.34 | 4.38 | 4.06 |  |  |  |  |  |  |  |  |
| 72 | 6.8 | COc1cc(C2=NOC(COCc3cn(Cc4cc(-c5ccccc5)cnc4Cl)nn3)C2)cc(OC)c1OC (stereo not given) | 5.07 | 4.94 | 5.14 | 4.84 | 87.79 | Active | Active | Active | Active | Active |  |  |
| 46 |  | COc1cc(C2=NOC(COCc3cn(Cc4cc(-c5ccccc5)cnc4N4CCOCC4)nn3)C2)cc(OC)c1OC (stereo not given) | 4.41 | 4.35 | 4.37 | 4.16 |  |  |  |  |  |  |  |  |
| 15 |  | COc1cc(-c2cc(COCc3cn(Cc4cc(-c5ccc(C)cc5)cnc4N4CCSCC4)nn3)on2)cc(OC)c1OC | 4.21 | 4.03 | 4.28 | 4.19 |  |  |  |  |  |  |  |  |
| 21 |  | COc1cc(COCc2cn(Cc3cc(-c4ccc(C)cc4)cnc3N3CCSCC3)nn2)cc(OC)c1OC | 4.47 | 4.38 | 3.45 | 4.17 |  |  |  |  |  |  |  |  |
| 16 |  | COc1cc(-c2cc(COCc3cn(Cc4cc(-c5ccccc5)cnc4Cl)nn3)on2)cc(OC)c1OC | 3.95 | 4.11 | 4.37 | 4.16 |  |  |  |  |  |  |  |  |
| 27 |  | COc1cc(C2=NOC(COCc3cn(Cc4cc(C)cnc4N4CCOCC4)nn3)C2)cc(OC)c1OC (stereo not given) | 4.34 | 3.86 | 4.43 | 3.83 |  |  |  |  |  |  |  |  |
